From ChEMBL document CHEMBL3244059, “Synthesis and pharmacological activity of a phosphate ester of delta8-tetrahydrocannabinol” (J Med Chem, 1978) come the findings set out here.

The nature of data set [1]: Drug metabolism in mouse liver homogenates assessed as compound hydrolysis at pH 5 after 30 mins by spectrophotometric analysis in presence of alkaline phosphatase. The data set is classed as ADME, tissue-based. As to conditions: read-out: Drug metabolism. In outline: (§1)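 Substrate (1.5 μmol) incubated at 37 °C with mouse liver homogenate (equivalent to 0.1 g liver) in 0.1 M glycine buffer pH 9.6 or 0.1 M acetate buffer pH 5.0. Sampled at 15, 30 and 60 min. Percent hydrolysis given as mean of duplicate determinations.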

The nature of data set [2]: Drug metabolism in mouse liver homogenates assessed as compound hydrolysis at pH 9.6 after 60 mins by spectrophotometric analysis in presence of alkaline phosphatase. The data set is classed as ADME, tissue-based. As to conditions: read-out: Drug metabolism. An outline of the steps: as §1
For data set [3], the system named is Mus musculus. The data set can be described thus: Hypothermic activity in ddN mouse assessed as reduction of rectal temperature at 20 mg/kg, iv after 2 hrs. The data set is classed as functional. An outline of the steps:
(§2)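 Rectal temperature taken with a thermistor thermometer after iv tail-vein dosing at 10 or 20 mg/kg (1% Tween 80 suspension or saline solution). Room held at 23 ± 1 °C; time course followed up to 5 h. Decline reported as mean ± SE of eight mice.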

A short description of data set [4]: Drug metabolism in mouse liver homogenates assessed as compound hydrolysis at pH 9.6 after 30 mins by spectrophotometric analysis in presence of alkaline phosphatase. The data set is classed as ADME, tissue-based. As to conditions: read-out: Drug metabolism. An outline of the steps: as §1
For data set [5], the system named is Mus musculus. The data set is described as follows: Cataleptogenic activity in iv dosed ddN mouse assessed as induction of catalepsy after 60 mins by bar test. The data set is classed as functional. An outline of the steps: (§3)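 Catalepsy scored by a modified simple bar test at 30 and 60 min after iv tail-vein injection (0.1 mL/10 g; 1% Tween 80 suspension or saline solution). Eight mice per dose; vehicle controls. ED50 with 95% confidence limits at peak time.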

The nature of data set [6]: Drug metabolism in mouse liver homogenates assessed as compound hydrolysis at pH 5 after 15 mins by spectrophotometric analysis in presence of alkaline phosphatase. The data set is classed as ADME, tissue-based. As to conditions: read-out: Drug metabolism. In outline:
as §1

Data set [7] is described as follows: Drug metabolism in mouse liver homogenates assessed as compound hydrolysis at pH 5 after 60 mins by spectrophotometric analysis in presence of alkaline phosphatase. As to conditions: read-out: Drug metabolism. The data set is classed as ADME, tissue-based. In outline: as §1
Data set [8] concerns Mus musculus. The data set can be described thus: Potentiation of thiopental-induced sleep in iv dosed ddN mouse assessed as loss of righting reflex after 60 mins administered with saline. The data set is classed as functional. An outline of the steps:
(§4)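 Pretreatment given iv (saline solution or 1% Tween 80 suspension; vehicle controls for each), followed 30 or 60 min later by thiopental 80 mg/kg iv. Sleep measured as loss of righting reflex. Potentiation counted positive when sleeping time exceeded twice the matching control. Eight mice per dose; ED50 with confidence limits.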

The test system of data set [9] is Mus musculus. The data set is described as follows: Acute toxicity in ddN mouse assessed as mortality up to 160 mg/kg, iv after 24 hrs. The data set is classed as organism-based. Details: dose 160 mg/kg, route intravenous. The note with it: in vivo. An outline of the steps: (§5)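 Mice dosed iv via tail vein, 0.1 mL/10 g body weight; parent compound as suspension in 1% Tween 80, phosphate as solution in saline. Eight animals per dose.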

A short description of data set [10]: Drug metabolism in mouse liver homogenates assessed as compound hydrolysis at pH 9.6 after 15 mins by spectrophotometric analysis in presence of alkaline phosphatase. The data set is classed as ADME, tissue-based. As to conditions: read-out: Drug metabolism. In outline: as §1
Data set [11] has as its system Mus musculus. The data set can be described thus: Hypothermic activity in ddN mouse assessed as reduction of rectal temperature at 10 mg/kg, iv after 2 hrs. The data set is classed as functional. In outline: as §2
The test system of data set [12] is Mus musculus. The data set can be described thus: Potentiation of thiopental-induced sleep in iv dosed ddN mouse assessed as loss of righting reflex after 30 to 60 mins. The data set is classed as functional. An outline of the steps:
as §4

For data set [13], the system named is Mus musculus. The data set can be described thus: Cataleptogenic activity in iv dosed ddN mouse assessed as induction of catalepsy after 30 to 60 mins by bar test. The data set is classed as functional. An outline of the steps:
as §3

For data set [14], the system named is Mus musculus. The data set is described as follows: Cataleptogenic activity in iv dosed ddN mouse assessed as induction of catalepsy after 30 mins by bar test. The data set is classed as functional, organism-based. An outline of the steps: as §3
In data set [15] the test system is Mus musculus. The data set is described as follows: Hypothermic activity in ddN mouse assessed as reduction of rectal temperature at 10 mg/kg, iv after 1 hr. The data set is classed as functional. An outline of the steps: as §2
Data set [16] deals with Mus musculus. The data set can be described thus: Hypothermic activity in ddN mouse assessed as reduction of rectal temperature at 20 mg/kg, iv after 1 hr. The data set is classed as functional. In outline:
as §2

For data set [17], the system named is Mus musculus. The data set is described as follows: Potentiation of thiopental-induced sleep in iv dosed ddN mouse assessed as loss of righting reflex after 60 mins administered with 1% Tween-80. The data set is classed as functional, organism-based. In outline: as §4
The nature of data set [18]: Acute toxicity in iv dosed ddN mouse assessed as mortality after 24 hrs. The data set is classed as organism-based. As to conditions: in vivo. In outline:
as §5

Activity calls are given as the source filed them. The rule behind the calls is not given here.

For the compound `CCCCCc1cc2c(c(OP(=O)([O-])[O-])c1)[C@@H]1CC(C)=CC[C@H]1C(C)(C)O2.[Na+].[Na+]`, the results for the metabolised at 0.5 h in [1] and in data set [4] were 20.7% and 13.9%, respectively. The metabolised at 1 h in [2] was 24.5%; in data set [7] it was 29.2%. The T in the data set with Mus musculus [3] came out at 5 °C; in the data set with Mus musculus [11], 2.4 °C. Moreover, the results for the Activity in the data set with Mus musculus [5], with Mus musculus [8] and with Mus musculus [9] were 10%, 7% and “Non-toxic”, respectively. Further, the metabolised at 0.25 h in [6] worked out at 15.3%; in data set [10], 7.8%. Further, the 50% effective dose (ED50) in the data set on Mus musculus [12] worked out at 17.5 mg/kg; in the data set with Mus musculus [13], 37 mg/kg.

Consider `O=[N+]([O-])c1ccc(OP(=O)(O)O)cc1` [p-NITROPHENYLPHOSPHATE], for which the values for the metabolised at 0.5 h in [1] and in data set [4] were 96.7% and 36.4%, respectively. Besides, the metabolised at 1 h in data set [2] came out at 73.6%; in [7], 97.7%. For the same compound, the results for the metabolised at 0.25 h in data set [6] and in [10] were 88.9% and 21.5%, respectively.

As for `CCCCCc1cc(O)c2c(c1)OC(C)(C)[C@@H]1CC=C(C)C[C@@H]21` [DELTA-8-TETRAHYDROCANNABINOL], the outcome with Mus musculus [14] and with Mus musculus [17] was Active. Moreover, the T was determined as 3.8 °C in the data set with Mus musculus [15] and 4.8 °C with Mus musculus [16]. Moreover, the LD50 at 24 h in data set [18] turned out to be 27.5 mg/kg. The values for the ED50 in the data set on Mus musculus [12] and in the data set with Mus musculus [13] were 1.2 mg/kg and 3.3 mg/kg, respectively.
